{"source": "paper PMC8994735", "about": "(Targeted Oncology, 2021)", "key": {"[1]": {"system": "advanced nonhematologic malignancies", "test": "Antitumor activity: disease response by RECIST v1.1", "type": "in vivo, human", "method_in_brief": "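Oral dosing once daily (2, 3 or 4 mg) or once weekly (20 or 30 mg) in 28-day cycles. Treatment lasted up to 12 months or until progression, unacceptable toxicity or consent withdrawal. Response was assessed by RECIST v1.1 in the safety analysis set (patients receiving ≥ 1 dose). Analysis was descriptive, with no formal hypothesis testing.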"}, "[2]": {"system": "Western patients", "conditions": "cited from earlier work"}}, "note": "Like-named read-outs stand apart in the source and are kept apart here.", "data": [{"smiles": "CC(C)n1nc(-c2ccc3oc(N)nc3c2)c2c(N)ncnc21", "note": "[sapanisertib]", "values": [{"measurement": "Best overall response of progressive disease", "setting": "[1]; QD arm", "result": 45, "unit": "%"}, {"measurement": "Clinical benefit rate (CR, PR, or SD of any duration)", "setting": "[1]; QD arm", "result": 45, "unit": "%"}, {"measurement": "Discontinuation due to progressive disease", "setting": "[1]; QD arm", "result": 64, "unit": "%"}, {"measurement": "Best overall response of progressive disease", "setting": "[1]; QW arm", "result": 33, "unit": "%"}, {"measurement": "Clinical benefit rate (CR, PR, or SD of any duration)", "setting": "[1]; QW arm", "result": 67, "unit": "%"}, {"measurement": "Discontinuation due to progressive disease", "setting": "[1]; QW arm", "result": 67, "unit": "%"}, {"measurement": "Patients with stable disease for ≥ 6 months", "setting": "[1]; all cohorts", "result": "Three"}, {"measurement": "Complete response (CR) or partial response (PR)", "setting": "[1]; either treatment arm", "result": "No patients"}, {"measurement": "Anti-tumor effect", "setting": "[1]; heavily pretreated patients, across dosing schedules", "result": "Moderate anti-tumor effects and a favorable safety profile were observed with sapanisertib in this heavily pretreated patient population"}, {"measurement": "RP2D in Western patients", "setting": "[2]; QD, Western patient populations", "result": 4, "unit": "mg"}, {"measurement": "Lowest RP2D in previous studies in Western patients", "setting": "[2]; QD", "result": 4, "unit": "mg"}, {"measurement": "Lowest RP2D in previous studies in Western patients", "setting": "[2]; QW", "result": 30, "unit": "mg"}]}]}
